Like-named read-outs stand apart in the source and are kept apart here.
Legend:
Pf Dd2^WT = test: Parasite growth inhibition assay, erythrocytic stage; format: cell-based, Plasmodium falciparum; conditions: for inhibition of Pf growth: strain not stated in text (Figure 5A); for EC50: read-out: EC50 Pf Dd2^WT
[1] = test system: Pf Dd2 proteins and peptides; format: cell-based, Plasmodium falciparum; conditions: 700 nM for 6 h, Cy3-alkyne click, in-gel fluorescence
Pf20S β5 = Pf20S β5 (Plasmodium falciparum, UniProt A0A5K1K7U1+Q8IJT1); test: biochemical; format: biochemical; conditions: for activity against Pf20S: Pf20S β5
[2] = test system: Pf strains Cam3.I^rev and Cam3.I^R539T; test: Extended RSA / parasite regrowth assay; format: cell-based, Plasmodium falciparum; conditions: 6 h pulse as in RSA, parasitemia on day 7, ART-sensitive and ART-resistant lines
Outline: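 Cultures repeatedly sorbitol-synchronized, then Percoll-sorbitol enriched for late stages, allowed 3 h reinvasion and sorbitol-treated again to give 0–3 h rings. Rings plated at 0.5% parasitemia and exposed to test compound (700 or 800 nM) for 6 h, then washed. Transferred into 3 mL culture for seven days; parasitemia scored by microscopy on day 7.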

[3] = test system: DHA-resistant clones DR1, DR2, DR4 derived from Dd2; test: Standard 72-h in vitro assay on DHA-resistant clones; format: cell-based, Plasmodium falciparum; conditions: standard 72-h assay
i-20S/PA28α = test: Degradation of the modified β-casein by i-20S; format: biochemical, human; conditions: β-casein pre-incubated with 100 μM compound, hemin and ascorbate; for degradation of β-casein by i-20S/PA28α, dialyzed set: then dialyzed; for degradation of β-casein by i-20S/PA28α, non-dialyzed control: not dialyzed
Dd2β6^A117D = test: Parasite growth inhibition assay, erythrocytic stage; format: cell-based, Plasmodium falciparum; conditions: for EC50: Plasmodium falciparum, 72 h, read-out: EC50 Dd2β6^A117D; for fold more resistant / reduced potency, Dd2β6^A117D versus parental Dd2: EC50 ratio
Dd2β5^A49S = test: as above; format: cell-based, Plasmodium falciparum; conditions: for EC50: Plasmodium falciparum, 72 h, read-out: EC50 Dd2β5^A49S; for fold more resistant / reduced potency, Dd2β5^A49S versus parental Dd2: EC50 ratio
human c-20S β5c = human c-20S β5c (Homo sapiens, UniProt P20618+P28074); test: Proteasome IC50 determination, human c-20S β5c; format: biochemical
Outline: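 Human c-20S (0.2 nM) assayed in 20 mM HEPES, 0.5 mM EDTA, 0.1 mg/mL BSA, pH 7.5, with 0.02% SDS and 25 µM suc-LLVY-AMC. Pf20S (1 nM) assayed in 50 mM Tris, 5 mM MgCl2, 1 mM DTT, pH 7.4, with 12 nM PA28α, 0.5 µM WLW-VS and 25 µM suc-LLVY-AMC. Test compound given as a 3-fold series, 100–0.0017 µM final. AMC read at 360/460 nm for 1–2 h; linear velocities fitted to a dose-response equation. Run in duplicate or triplicate.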

HepG2 cells = test: HepG2 cell viability assay; format: cell-based; conditions: read-out: HepG2
human i-20S β5i = human i-20S β5i (Homo sapiens, UniProt P20618+P28062); test: Proteasome IC50 determination, human i-20S β5i; format: biochemical
Outline: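 Human i-20S (0.4 nM) assayed in 20 mM HEPES, 0.5 mM EDTA, 0.1 mg/mL BSA, pH 7.5, with 0.02% SDS and 15 µM Ac-ANW-AMC. Pf20S (1 nM) assayed in 50 mM Tris, 5 mM MgCl2, 1 mM DTT, pH 7.4, with 12 nM PA28α, 0.5 µM WLW-VS and 25 µM suc-LLVY-AMC. Test compound given as a 3-fold series, 100–0.0017 µM final. AMC read at 360/460 nm for 1–2 h; velocities fitted to a dose-response equation. Run in duplicate or triplicate.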

[4] = test system: P. berghei G2025^R551T (K13^R551T); test: Modified Peters' 4-day suppressive test for recrudescence, ART-resistant strain; format: in vivo, Swiss Webster mice; conditions: ART 50 mg/kg, ATZ4 100 mg/kg i.p. day 0 to day 2
P. berghei ANKA lux = test: In vivo efficacy in mice infected with P. berghei ANKA lux; set-up: species or system Swiss Webster mice; conditions: 20 mg/kg i.p. once daily day 3 to day 6, luminescence on day 7; positive control
Pf20Sβ5^A49S = test: Blocking of MV151 labeling in parasite lysate; format: binding, Plasmodium falciparum; conditions: 1 h preincubation of Dd2β5^A49S lysate
Outline: (§1)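 Dd2 wild-type or mutant parasite pellets lysed on ice for 1 h in 50 mM Tris-HCl, 5 mM MgCl2, 1 mM DTT, pH 7.4, then centrifuged; protein quantified by BCA. 5–10 µg of lysate protein preincubated with test compound for 1 h at 37°C. MV151 added at 2 µM final for a further 1 h at 37°C, protected from light. Run on 12% Bis-Tris SDS-PAGE and scanned at Cy3/TAMRA (λex 532, λem 560 nm).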

Pf20Sβ6^A117D = test: Blocking of MV151 labeling in parasite lysate; format: binding, Plasmodium falciparum; conditions: 1 h preincubation of Dd2β6^A117D lysate
Outline: as §1

[5] = test system: Pf20S β5 in lysate of Dd2^WT; test: Blocking of MV151 labeling in parasite lysate; format: binding, Plasmodium falciparum; conditions: 1 h preincubation of Dd2^WT lysate
Outline: as §1

Dd2β6^A117DK13^R539T = test: Parasite growth inhibition, dual resistant strain; format: cell-based, Plasmodium falciparum; conditions: EC50 fold change, three experiments (Figure 6B)
[6] = Plasmodium falciparum, DD2, Erythrocyte, 72 h

SMILES | labeling of parasite proteins and peptides [1] | activity against Pf20S (Pf20S β5) | parasite regrowth after pulse [2] | susceptibility of DHA-resistant clones compared with WT Dd2 [3] | EC50 (Pf Dd2^WT; [6]) | EC50 (Dd2β6^A117D) | EC50 (Dd2β5^A49S) | IC50 (human c-20S β5c) | IC50 (human i-20S β5i) | IC50 (Pf20S β5) | also measured
C[C@H]1[C@@H](CC(=O)N[C@@H](CCCN=[N+]=[N-])C(=O)N[C@@H](CC(=O)NC(C)(C)C)C(=O)NCCNC(=O)c2cc(-c3ccccc3F)ccc2F)O[C@@H]2O[C@@]3(C)CC[C@H]4[C@H](C)CC[C@@H]1[C@@]24O3 [deoxy-ATZ-P1, (S)-2-((S)-5-azido-2-(2-((2R,3R,3aS,3a^1R,6R,6aS,9S,10aR)-3,6,9-trimethyldecahydro-10aH-3a^1,9-epoxyoxepino[4,3,2-ij]isochromen-2-yl)acetamido)pentanamido)-N^4-(tert-butyl)-N^1-(2-(2′,4-difluoro-[1,1′-biphenyl]-3-carboxamido)ethyl)succinamide] | minimal labeling of proteins and peptides | highly potent inhibitors | – | – | – | – | – | – | – | – | inhibition of Pf growth (Pf Dd2^WT): highly potent inhibitors
C[C@H]1[C@@H](O)O[C@@H]2O[C@@]3(C)CC[C@H]4[C@H](C)CC[C@@H]1[C@@]24OO3 [DHA, dihydroartemisinin, reference compound] | – | – | re-established normal growth | highly resistant | – | – | – | – | – | – | –
C[C@H]1[C@@H](CC(N)=O)O[C@@H]2O[C@@]3(C)CC[C@H]4[C@H](C)CC[C@@H]1[C@@]24OO3 [ART1, 2-((3R,5aS,6R,8aS,9R,10R,12R,12aR)-3,6,9-trimethyldecahydro-12H-3,12-epoxy[1,2]dioxepino[4,3-i]isochromen-10-yl)acetamide] | – | – | re-established normal growth | modestly resistant | 43.7 ± 12.7 nM | 27.9 ± 11 nM | 30.2 ± 2.6 nM | > 100000 nM | > 100000 nM | 9200 nM | degradation of β-casein by i-20S/PA28α, dialyzed set (i-20S/PA28α): unimpeded degradation of β-casein; activity against human proteasomes (human c-20S β5c; hu c-20S): inactive; EC50 (HepG2 cells; Homo sapiens, HepG2, 72 h): > 100000 nM; activity against human proteasomes (human i-20S β5i; hu i-20S): inactive
C[C@@H]1CC[C@H]2[C@@H](C)C(=O)O[C@@H]3O[C@@]4(C)CC[C@@H]1[C@]32OO4 [ART, artemisinin, reference compound] | minimal labeling of proteins and peptides | – | – | – | – | – | – | – | – | – | mice with positive blood smear on day 6 [4]: 20%; mice with positive blood smear on day 8 [4]: 40%; mice with positive blood smear on day 10 [4]: 100%
CCN(CC)CCCC(C)Nc1ccnc2cc(Cl)ccc12 (stereo not shown) [chloroquine, reference compound] | – | – | – | – | – | – | – | – | – | – | parasite load (P. berghei ANKA lux): below the limit of detection
CC(C)(C)NC(=O)C[C@H](NC(=O)CCCNC(=O)OC(C)(C)C)C(=O)NCCNC(=O)c1cc(-c2ccccc2F)ccc1F [PI01, tert-butyl (S)-(4-((4-(tert-butylamino)-1-((2-(2′,4-difluoro-[1,1′-biphenyl]-3-carboxamido)ethyl)amino)-1,4-dioxobutan-2-yl)amino)-4-oxobutyl)carbamate] | – | – | re-established normal growth | – | 7.4 ± 0.2 nM | 121 ± 20 nM | > 2770 nM | 2000 nM | 200 ± 46 nM | 6 ± 0.8 nM | degradation of β-casein by i-20S/PA28α, non-dialyzed control (i-20S/PA28α): inhibited the degradation of β-casein; degradation of β-casein by i-20S/PA28α, dialyzed set (i-20S/PA28α): unimpeded degradation of β-casein; blocking of MV151 labeling of β5 (Pf20Sβ5^A49S): prevented PI01 and ATZ4 from inhibiting; fold more resistant / reduced potency, Dd2β6^A117D versus parental Dd2 (Dd2β6^A117D): 16 fold; fold more resistant / reduced potency, Dd2β5^A49S versus parental Dd2 (Dd2β5^A49S): > 370 fold; blocking of MV151 labeling of β5 (Pf20Sβ6^A117D): prevented PI01 and ATZ4 from inhibiting; fold less active on hu c-20S than on Pf20S (human c-20S β5c; ratio of IC50 values): ~300 fold; EC50 (HepG2 cells; Homo sapiens, HepG2, 72 h): > 100000 nM; fold less active on hu i-20S than on Pf20S (human i-20S β5i; ratio of IC50 values): ~ 30 fold; blocking of MV151 labeling of β5 [5]: dose dependently blocked labeling of β5
C[C@H]1[C@@H](CC(=O)NCC(=O)N[C@@H](CC(=O)NC(C)(C)C)C(=O)NCCNC(=O)c2cc(-c3ccccc3F)ccc2F)O[C@@H]2O[C@@]3(C)CC[C@H]4[C@H](C)CC[C@@H]1[C@@]24OO3 [ATZ2, (S)-N4-(tert-butyl)-N1-(2-(2′,4-difluoro-[1,1′-biphenyl]-3-carboxamido)ethyl)-2-(2-(2-((3R,5aS,6R,8aS,9R,10R,12R,12aR)-3,6,9-trimethyldecahydro-12H-3,12-epoxy[1,2]dioxepino[4,3-i]isochromen-10-yl)acetamido)acetamido)succinamide] | – | potency comparable with that of PI01 | – | – | 3 ± 0.6 nM | 4.4 ± 1.1 nM | 10.9 ± 2.6 nM | 210 ± 40 nM | 73 ± 19 nM | 2.9 ± 0.6 nM | degradation of β-casein by i-20S/PA28α, non-dialyzed control (i-20S/PA28α): inhibited the degradation of β-casein; times more potent than ART1 against Dd2 (Pf Dd2^WT; EC50 ratio): 10 times; fold improvement over PI01 against Dd2β6^A117D (Dd2β6^A117D): ≥ 5 fold; fold more resistant / reduced potency, Dd2β6^A117D versus parental Dd2 (Dd2β6^A117D): ≤ 2.9 fold; fold improvement over PI01 against Dd2β5^A49S (Dd2β5^A49S): > 100 fold; fold more resistant / reduced potency, Dd2β5^A49S versus parental Dd2 (Dd2β5^A49S): ≤ 3.6 fold
C[C@H]1[C@@H](CC(=O)NCCCC(=O)N[C@@H](CC(=O)NC(C)(C)C)C(=O)NCCNC(=O)c2cc(-c3ccccc3F)ccc2F)O[C@@H]2O[C@@]3(C)CC[C@H]4[C@H](C)CC[C@@H]1[C@@]24O3 [Deoxy-ATZ4, (S)-N4-(tert-butyl)-N1-(2-(2′,4-difluoro-[1,1′-biphenyl]-3-carboxamido)ethyl)-2-(4-(2-((2R,3R,3aS,3a1R,6R,6aS,9S,10aR)-3,6,9-trimethyldecahydro-10aH-3a1,9-epoxyoxepino [4,3,2-ij]isochromen-2-yl)acetamido)butanamido)succinamide] | – | potency comparable with that of PI01 | – | equally susceptible | – | – | – | – | – | – | EC50 (Pf Dd2^WT; 72 h growth inhibition in red blood cells, mean ± SD): 21.6 ± 1.4 nM; fold less potent against Dd2β6^A117D compared with Dd2 and Dd2K13^R539T (Dd2β6^A117D; EC50 fold change, three experiments (Figure 6B)): 5.6 fold; EC50 (HepG2 cells; 72 h cell viability, mean ± SD): 10800 nM; fold less potent against Dd2β6^A117DK13^R539T compared with Dd2 and Dd2K13^R539T (Dd2β6^A117DK13^R539T): 11.0 fold
C[C@H]1[C@@H](CC(=O)N[C@@H](CCCN=[N+]=[N-])C(=O)N[C@@H](CC(=O)NC(C)(C)C)C(=O)NCCNC(=O)c2cc(-c3ccccc3F)ccc2F)O[C@@H]2O[C@@]3(C)CC[C@H]4[C@H](C)CC[C@@H]1[C@@]24OO3 [ATZ-P1, (S)-2-((S)-5-azido-2-(2-((3R,5aS,6R,8aS,9R,10R,12R,12aR)-3,6,9-trimethyldecahydro-12H-3,12-epoxy[1,2]dioxepino[4,3-i]isochromen-10-yl)acetamido)pentanamido)-N^4-(tert-butyl)-N^1-(2-(2′,4-difluoro-[1,1′-biphenyl]-3-carboxamido)ethyl)succinimide] | substantial labeling of proteins and peptides | highly potent inhibitors | – | – | – | – | – | – | – | – | inhibition of Pf growth (Pf Dd2^WT): highly potent inhibitors

Source: paper PMC10240386 (Cell chemical biology, 2023)
